Measured values published in ChEMBL document CHEMBL1131311, “Discovery of a novel, potent, and orally active nonpeptide antagonist of the human luteinizing hormone-releasing hormone (LHRH) receptor” (J Med Chem, 1998).

Target: T1, Gonadotropin-releasing hormone receptor (Homo sapiens, UniProt P30968)
T1 sequence (P30968 whole entry): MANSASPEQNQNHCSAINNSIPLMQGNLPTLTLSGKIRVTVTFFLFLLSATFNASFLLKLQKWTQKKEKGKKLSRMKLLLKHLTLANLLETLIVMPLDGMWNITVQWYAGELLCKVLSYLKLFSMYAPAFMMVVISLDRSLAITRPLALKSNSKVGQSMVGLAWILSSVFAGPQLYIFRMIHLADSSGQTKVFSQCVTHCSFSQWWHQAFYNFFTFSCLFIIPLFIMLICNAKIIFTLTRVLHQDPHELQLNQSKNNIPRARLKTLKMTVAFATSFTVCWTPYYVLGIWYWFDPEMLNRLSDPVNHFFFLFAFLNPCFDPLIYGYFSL
Assay: The Compound was tested for the concentration to inhibit 50% of [125 I ]leuprorelin binding to the cloned human Leutinizing releasing hormone receptor (LHRH) receptor.
Summary of the method: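 Membranes from CHO cells stably expressing cloned human LHRH receptor (0.2 mg/mL) incubated with [125I]leuprorelin (0.15 nM) and graded compound in Tris/EDTA/BSA buffer with protease inhibitors, pH 7.5, 60 min at 25 °C. Filtration on PEI-coated glass fiber, gamma counting. Nonspecific binding with 1 µM unlabeled leuprorelin. IC50 from pseudo-Hill fit. Means of ≥3 determinations.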

IC50: 4 nM
Compound: CCOC(=O)c1cn(Cc2c(F)cccc2F)c2sc(-c3ccc(N)cc3)c(CN(C)Cc3ccccc3)c2c1=O
